High-throughput results from PubChem.
GASC-1 inh = inhibitors of human GASC-1 (JMJD2C) demethylase; GST-JMJD2C(1-420) H3K9me3 demethylation, DELFIA europium; inhibition, % at 2.35 µM; AID 2099; Q9H3R0; 330,000 tested, 0.069% active;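 active means more than half of a compound's replicate wells show inhibition beyond 50%, single wells judged on their own value; inconclusive means some, but no more than half, of replicates pass 50% inhibition; inactive means no replicate passes 50% inhibition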;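 further: signal counts dimethyl H3K9 product captured on neutravidin plate; 0% = median of DMSO wells and 100% = 0.3 times that DMSO median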
HDAC3 inhib = blocks human histone deacetylase 3; O15379; recombinant HDAC3, fluorogenic peptide/trypsin coupled, fluorescence; inhibition, % at 8.3 µM; 320,000 tested, 0.15% active; AID 2718; in the data active means inhibition above about 26%, passing the limit was not always enough; inconclusive means no clear call, values can overlap the other calls
Arrestin-AP2 inh = human beta-arrestin and AP2 interaction inhibition; inhibition, % at 10 µM; FITC-arrestin peptide / GST-AP2 beads, flow cytometry; AP2 beta2 appendage carries R879A mutation; 340,000 tested, 0.31% active;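 active means inhibition above a set limit, near 3 SD of compounds lacking own fluorescence, cut at about 54% in these data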;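 further: plate controls were DMSO wells for no effect and 5 µM unlabelled arrestin peptide for full effect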
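Test system: GST-tagged AP2 beta2-adaptin appendage (R879A) on 4 µm glutathione beads; also added: fluorescein-tagged arrestin peptide at 50 nM final; timing: 12 min plus 1 h, RT; signal: flow cytometry, FL1 (488/535 nm); read-out: percent drop in bead-associated FITC signal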
Pemphigus Ab inh = blocks pemphigus antibody binding to human desmoglein-3; 310,000 tested, 0.48% active; DSG3-coupled beads, scFv-anti-DSG3-GFP binding, flow cytometry; active compounds read low; AID 588358; binding (percent of control), % at 10 µM; P32926;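 active means binding more than 3 SD below its plate's average and above zero; inconclusive means below that plate limit but binding exactly zero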;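 further: hits lower antibody fragment binding to DSG3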
T cell modulator = T cell immune modulators affecting CD8 T cell-vesicle binding; 330,000 tested, 0.068% active; 2C CD8+ T cell-vesicle binding, flow cytometry; active compounds read low; AID 2052; response (vesicle binding), % at 7 µM;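 active means response, share of CD8 T cells binding vesicles, and their 90th percentile fluorescence all below set limits, cut at about 80% in these data, passing the limit was not always enough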;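 further: values below 100% mean blocked vesicle binding to the CD8+ T cells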
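Read-out – percent CD8+ FL2 mean versus row control · System – murine 2C transgenic CD8+ T lymphocytes · Times – 1.5 h cell–vesicle binding at 37 °C, then 20 min icy labelling · Control set – naked vesicles low, QL9 vesicles with vehicle high · Detection – cytometric PE anti-B7-1 and Alexa647 anti-CD8 signals after 1% paraformaldehyde fixation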
LANA-H2B inh = blocks KSHV LANA binding to histone H2A/H2B; inhibition, % (test concentration not listed); cell-free LANA-H2A/H2B peptide, fluorescence polarization; 320,000 tested, 0.6% active; AID 2629; in the data active means inhibition mostly above about 10%, no sharp cut-off; inactive means mostly below about 6.7%
Arr-AP2 CP1 = human beta-arrestin and AP2 interaction inhibition, cherry pick | shares compounds with Arrestin-AP2 inh | 1,300 tested, 2% active | inhibition, % at 10 µM | GST-AP2 beads, FITC arrestin peptide binding, flow cytometry; GST-fused beta2-adaptin appendage, R879A mutant | AID 504908;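 active means inhibition above a set limit, roughly 3 SD of non-fluorescent compound noise, cut at about 38% in these data; inactive means inhibition at or below that limit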;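 further: loss of bead fluorescence from 50 nM FITC arrestin peptide bound to appendage; 0% = negative control wells and 100% = excess unlabelled arrestin peptide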
GST GSH counter = counter-screen for beta-arrestin AP2 inhibitors: GST-GSH bead binding; shares compounds with Arrestin-AP2 inh; GST-fluorescein binding to GSH beads, fluorescence; inhibition, % at 10 µM; 1,300 tested, 2% active; AID 588338;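 active means inhibition above 50%, about 3 SD of the inhibition seen with non-fluorescent compounds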;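 further: fluorescein maleimide labelled GST captured on 4 micron glutathione beads; higher means more loss of bead fluorescence from quenching or blocked binding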
Numbers without * were called inactive. Sampled rows, rich in hits. Any-hit rate of the full collection: about 1.6%.

COc1ccccc1CCc1nnc(CCC(=O)NCC(C)Oc2cccnc2)o1 (stereo not drawn) was read as GASC-1 inh 2.5, HDAC3 inhib -5.3, Arrestin-AP2 inh 2.9, Pemphigus Ab inh 107.6, T cell modulator 498.1 and LANA-H2B inh 3.5.
`CC(C(=O)Nc1nnc(C2CC2)s1)N1C(=O)C2CC=CCC2C1=O` (stereo not drawn) gave GASC-1 inh 4.0, HDAC3 inhib 1.4, Arrestin-AP2 inh 11.7, Pemphigus Ab inh 97.3, T cell modulator 633.3 and LANA-H2B inh 12.9*.
COc1ccc(-c2nc(CCl)cs2)cc1OC was read as GASC-1 inh -7.9, HDAC3 inhib -31.9, Arrestin-AP2 inh 54.3*, Pemphigus Ab inh 104.5, T cell modulator 683.4, LANA-H2B inh 2.0, Arr-AP2 CP1 -7.0 and GST GSH counter -4.9.
For CCN1CCN(c2nc(S(=O)(=O)c3ccc(C)cc3)c(Cl)s2)CC1 the results were GASC-1 inh 1.6, HDAC3 inhib 7.1, Arrestin-AP2 inh 3.3, Pemphigus Ab inh 89.0, T cell modulator 237.9 and LANA-H2B inh -0.5.
Screening COc1cccc(NC(=O)CCCn2c(=O)[nH]c3ccccc3c2=O)c1 returned GASC-1 inh 1.7, HDAC3 inhib -6.5, Arrestin-AP2 inh 27.4, Pemphigus Ab inh 103.5, T cell modulator 280.2, LANA-H2B inh -1.5, Arr-AP2 CP1 1.7 and GST GSH counter -2.5.
O=S(=O)(CCN1CCCCC1)CCS(=O)(=O)CCN1CCCCC1 was read as Arrestin-AP2 inh -3.0 and Pemphigus Ab inh 102.7.
`CCN(C[C@H]1N[C@@](Cc2ccccc2)(C(=O)OC)[C@H]2C(=O)N(C)C(=O)[C@@H]12)S(=O)(=O)c1ccc(-c2ccccc2)cc1` gave Arrestin-AP2 inh 2.6, Pemphigus Ab inh 85.2 and T cell modulator 547.0.
For O=C(COc1ccc(S(=O)(=O)N2CCCC2)cc1)N1CCCCC1 the results were GASC-1 inh inactive, HDAC3 inhib 10.8, Arrestin-AP2 inh -2.1, Pemphigus Ab inh 107.4, T cell modulator 229.7 and LANA-H2B inh 0.2.
Screening CN(C)CCC1Sc2ccccc2Oc2ccccc21 (stereo not drawn) returned GASC-1 inh -2.3, HDAC3 inhib -4.0, Arrestin-AP2 inh 11.2, Pemphigus Ab inh 87.7, T cell modulator 130.1 and LANA-H2B inh -0.4.
CC1CC(C)CN(CCCNC(=O)c2ccc(CS(=O)(=O)Cc3ccccc3F)o2)C1 (stereo not drawn) was read as GASC-1 inh -8.7, HDAC3 inhib -10.9, Arrestin-AP2 inh 59.3*, Pemphigus Ab inh 106.6, T cell modulator 368.2, LANA-H2B inh -5.5, Arr-AP2 CP1 -3.4 and GST GSH counter -10.6.
CCCn1nc(NC(=O)CC(C)C)c2cc3cccc(C)c3nc21 was read as GASC-1 inh 5.1, HDAC3 inhib 1.5, Arrestin-AP2 inh 10.9, Pemphigus Ab inh 109.0, T cell modulator 355.0 and LANA-H2B inh 3.9.
For COc1ccc(N2C(=O)CSC2c2ccc3c(c2)OCO3)cc1 (stereo not drawn) the results were GASC-1 inh -15.3, HDAC3 inhib 2.1, Arrestin-AP2 inh 60.8*, Pemphigus Ab inh 104.6, T cell modulator 904.7, LANA-H2B inh -3.1, Arr-AP2 CP1 4.4 and GST GSH counter -7.6.
`O=C(NNC(=O)c1ccc(Cl)nc1)c1ccncc1` gave GASC-1 inh -0.4, HDAC3 inhib -2.0, Arrestin-AP2 inh 57.0*, Pemphigus Ab inh 96.3, T cell modulator 429.2, LANA-H2B inh -7.6, Arr-AP2 CP1 -4.0 and GST GSH counter -4.6.
Screening COc1ccc(C(=O)Nc2ccc(N3CCN(C)CC3)cc2)cc1OC returned GASC-1 inh -5.7, HDAC3 inhib 0.1, Arrestin-AP2 inh 65.1*, Pemphigus Ab inh 97.1, T cell modulator 318.4, LANA-H2B inh -1.4, Arr-AP2 CP1 4.0 and GST GSH counter 3.6.
For COc1cc(C(=O)NCC(=O)OCC(=O)Nc2nnc(-c3ccccc3)o2)cc(OC)c1OC the results were GASC-1 inh 18.5, HDAC3 inhib -0.7, Arrestin-AP2 inh -0.5, Pemphigus Ab inh 99.0, T cell modulator 365.3 and LANA-H2B inh -0.5.
Screening COc1ccccc1NS(=O)(=O)c1cccc(C(=O)NCC2(N(C)C)CCCCC2)c1 returned GASC-1 inh 2.4, HDAC3 inhib -0.2, Arrestin-AP2 inh 3.1, Pemphigus Ab inh 102.7, T cell modulator 196.9, LANA-H2B inh 2.1, Arr-AP2 CP1 -1.1 and GST GSH counter -14.7.
CCCCCCc1cc2cc(-c3nnc(-c4ccccc4O)o3)c(=O)oc2cc1O was read as GASC-1 inh 43.4, HDAC3 inhib -2.8, Arrestin-AP2 inh 21.0, Pemphigus Ab inh 112.6, T cell modulator 369.9 and LANA-H2B inh -2.7.
Screening CCOC(=O)c1c(C)nc(C)c(C(=O)OCC)c1-c1ccco1 returned GASC-1 inh -0.7, HDAC3 inhib -6.0, Arrestin-AP2 inh -11.3, T cell modulator 260.4 and LANA-H2B inh 3.3.
`CC(C(=O)N1CCN(C(=O)c2ccco2)CC1)N1C(=O)NC2(CCCCC2C)C1=O` (stereo not drawn) gave GASC-1 inh -0.9, HDAC3 inhib -2.8, Arrestin-AP2 inh -17.2, Pemphigus Ab inh 106.5, T cell modulator 199.3 and LANA-H2B inh -4.1.
For O=C(Nc1ccc(Br)cc1F)c1ccncc1 the results were GASC-1 inh -23.7, HDAC3 inhib 0.0, Arrestin-AP2 inh 97.3*, Pemphigus Ab inh 95.9, T cell modulator 354.4, LANA-H2B inh 1.1, Arr-AP2 CP1 1.8 and GST GSH counter -0.2.
For CCCCn1c(N)c(NCC(C)C)c(=O)[nH]c1=O the results were GASC-1 inh -0.4, HDAC3 inhib -1.9, Arrestin-AP2 inh 56.9*, Pemphigus Ab inh 98.3, T cell modulator 680.5, LANA-H2B inh -2.5, Arr-AP2 CP1 -8.5 and GST GSH counter 0.3.
For Brc1cccc(CNCc2cccs2)c1 the results were GASC-1 inh 0.1, HDAC3 inhib -3.5, Arrestin-AP2 inh 54.9*, Pemphigus Ab inh 105.0, T cell modulator 235.3, LANA-H2B inh 3.0, Arr-AP2 CP1 -11.8 and GST GSH counter -7.8.
CCOC(=O)C1=C(COC(=O)C(CC)Oc2ccccc2)NC(=O)NC1C (stereo not drawn) was read as GASC-1 inh 6.0, HDAC3 inhib -3.1, Arrestin-AP2 inh -8.6, Pemphigus Ab inh 93.6, T cell modulator 166.2, LANA-H2B inh -2.6, Arr-AP2 CP1 -8.6 and GST GSH counter -6.4.
CN(CC(=O)NCCc1ccc(S(N)(=O)=O)cc1)S(=O)(=O)c1cccc2nsnc12 was read as GASC-1 inh 47.4, HDAC3 inhib 0.7, Arrestin-AP2 inh 80.5*, Pemphigus Ab inh 109.5, T cell modulator 263.3, LANA-H2B inh -6.6, Arr-AP2 CP1 -1.4 and GST GSH counter -9.8.
